Measured values reported in ChEMBL document CHEMBL1145545, “Discovery of a novel A2B adenosine receptor antagonist as a clinical candidate for chronic inflammatory airway diseases” (J Med Chem, 2008).

Columns and labels:
Homo sapiens [1] = species: Homo sapiens; test: Selectivity for human recombinant adenosine A2B receptor over human recombinant adenosine A3 receptor
Adenosine receptor A3 = target: T1, Adenosine receptor A3 (Homo sapiens, UniProt P0DMS8); test: Displacement of [125I]ABMECA from human recombinant adenosine A3 receptor expressed in CHO cells; assay type: cell-based
T1 sequence (P0DMS8 whole entry): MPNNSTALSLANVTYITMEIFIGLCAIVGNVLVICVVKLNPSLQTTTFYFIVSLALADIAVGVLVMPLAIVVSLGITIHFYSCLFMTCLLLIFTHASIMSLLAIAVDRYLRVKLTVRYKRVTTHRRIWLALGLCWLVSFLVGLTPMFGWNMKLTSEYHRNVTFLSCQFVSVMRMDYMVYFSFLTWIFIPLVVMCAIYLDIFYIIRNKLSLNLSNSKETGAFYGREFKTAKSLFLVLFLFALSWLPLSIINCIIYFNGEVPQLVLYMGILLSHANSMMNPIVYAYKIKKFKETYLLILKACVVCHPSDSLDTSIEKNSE
Method in brief: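 Human A3 receptor stably expressed in CHO cells; membranes incubated with 0.1 nM 125I-AB-MECA and test compound in 50 mM Tris, 1 mM EDTA, 10 mM MgCl2 plus 1 U/mL adenosine deaminase, 25 °C, 90 min; filtration, four ice-cold washes. Nonspecific binding defined with 1 µM IB-MECA; Ki determined.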

Adenosine receptor A2a = Adenosine receptor A2a (Homo sapiens, UniProt P29274); test: Displacement of [3H]ZM-241385 from human recombinant adenosine A2A receptor expressed in HEK293 cells; assay type: cell-based
Adenosine receptor A2a, sequence (P29274 whole entry): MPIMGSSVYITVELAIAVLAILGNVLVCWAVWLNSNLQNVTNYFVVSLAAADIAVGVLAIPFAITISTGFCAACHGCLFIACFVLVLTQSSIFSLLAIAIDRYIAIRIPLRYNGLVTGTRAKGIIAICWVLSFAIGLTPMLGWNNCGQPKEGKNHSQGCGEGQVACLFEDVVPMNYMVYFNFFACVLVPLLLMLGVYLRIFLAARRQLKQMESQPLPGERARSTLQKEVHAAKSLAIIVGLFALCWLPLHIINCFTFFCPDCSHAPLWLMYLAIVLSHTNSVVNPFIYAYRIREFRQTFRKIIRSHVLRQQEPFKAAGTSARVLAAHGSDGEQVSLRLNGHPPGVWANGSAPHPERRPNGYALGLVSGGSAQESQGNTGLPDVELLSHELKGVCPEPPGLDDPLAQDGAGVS
Method in brief: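 Membranes from HEK293 cells stably expressing human A2A receptor; 2 nM radioligand competed in 50 mM Tris/1 mM EDTA with 1 U/mL adenosine deaminase for 90 min at 25 °C with agitation; filtration, four ice-cold Tris/MgCl2 washes. Nonspecific binding defined with 1 µM unlabelled ligand; Ki computed.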

Homo sapiens [2] = species: Homo sapiens; test: Selectivity for human recombinant adenosine A2B receptor over human recombinant adenosine A2A receptor
Adenosine receptor A2b = target: T2, Adenosine receptor A2b (Homo sapiens, UniProt P29275); test: Displacement of [3H]ZM-241385 from human recombinant adenosine A2B receptor expressed in HEK293 cells; assay type: cell-based
T2 sequence (P29275 whole entry): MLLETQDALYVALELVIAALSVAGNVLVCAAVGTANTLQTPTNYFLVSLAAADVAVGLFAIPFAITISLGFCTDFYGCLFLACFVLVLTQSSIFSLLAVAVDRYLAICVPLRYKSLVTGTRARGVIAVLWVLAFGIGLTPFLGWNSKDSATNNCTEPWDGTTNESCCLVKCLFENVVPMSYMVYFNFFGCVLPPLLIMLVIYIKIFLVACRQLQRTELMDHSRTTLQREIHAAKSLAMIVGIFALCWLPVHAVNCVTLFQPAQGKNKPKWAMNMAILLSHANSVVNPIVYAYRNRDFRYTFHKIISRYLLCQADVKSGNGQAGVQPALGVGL
Method in brief: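 Membranes from HEK293 cells stably expressing human A2B receptor; competition with 10 nM radioligand, 50 µg membrane protein, in 50 mM Tris/1 mM EDTA with 1 U/mL adenosine deaminase, 25 °C for 90 min with gentle agitation; filtration, four ice-cold Tris/MgCl2 washes. Nonspecific binding defined with 10 µM unlabelled ligand; Ki calculated.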

Homo sapiens [3] = species: Homo sapiens; test: Selectivity for human recombinant adenosine A2B receptor over human recombinant adenosine A1 receptor
Adenosine receptor A1 = target: T3, Adenosine receptor A1 (Homo sapiens, UniProt P30542); test: Displacement of [3H]CPX from human recombinant adenosine A1 receptor expressed in CHO cells; assay type: cell-based
T3 sequence (P30542 whole entry): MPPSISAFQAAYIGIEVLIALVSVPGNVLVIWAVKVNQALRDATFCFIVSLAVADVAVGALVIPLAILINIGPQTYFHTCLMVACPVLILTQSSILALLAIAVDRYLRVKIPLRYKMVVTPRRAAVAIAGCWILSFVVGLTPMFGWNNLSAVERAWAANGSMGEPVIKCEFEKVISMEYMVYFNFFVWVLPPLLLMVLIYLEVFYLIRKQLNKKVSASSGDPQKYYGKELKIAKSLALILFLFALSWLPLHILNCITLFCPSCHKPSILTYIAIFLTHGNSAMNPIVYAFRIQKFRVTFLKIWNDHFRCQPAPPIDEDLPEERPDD
Method in brief: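 CHO cell membranes stably expressing human A1 receptor; 0.5 nM [3H]CPX competed with test compound in 50 mM Tris/1 mM EDTA plus 1 U/mL adenosine deaminase, 25 °C, 90 min, gentle agitation; filtration and four ice-cold Tris/MgCl2 washes. Nonspecific binding defined with 1 µM CPX; Ki values derived.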

| Ratio Ki (Homo sapiens [1]) | Ki (Adenosine receptor A3) | Ki (Adenosine receptor A2a) | Ratio Ki (Homo sapiens [2]) | Ki (Adenosine receptor A2b) | Ratio Ki (Homo sapiens [3]) | Ki (Adenosine receptor A1) | SMILES |
| --- | --- | --- | --- | --- | --- | --- | --- |
| 7 | 95 nM | 139 nM | 10 | 13 nM | 22 | 290 nM | CCCn1c(=O)c2[nH]c(-c3cnn(Cc4cccc(F)c4)c3)nc2n(C)c1=O |
| 2 | 107 nM | 301 nM | 5 | 60 nM | 6 | 352 nM | CC(C)Cn1c(=O)c2[nH]c(-c3cnn(Cc4cccc(F)c4)c3)nc2n(C)c1=O |
| 46 | 92 nM | 73 nM | 36 | 2 nM | 130 | 260 nM | CCn1c(=O)c2[nH]c(-c3cnn(Cc4ccccc4)c3)nc2n(C)c1=O |
| 10 | 324 nM | 3850 nM | 124 | 31 nM | 47 | 1480 nM | CCn1c(=O)n(CC(C)C)c(=O)c2[nH]c(-c3cnn(Cc4cccc(F)c4)c3)nc21 |
|  |  | 217 nM | 8 | 26 nM | 11 | 305 nM | CCCCn1c(=O)c2[nH]c(-c3cnn(Cc4cccc(F)c4)c3)nc2n(C)c1=O |
|  |  |  | 7 |  | 17 |  | Cn1c(=O)c2[nH]c(-c3cnn(Cc4cccc(F)c4)c3)nc2n(C)c1=O |
| 43 | 262 nM | 234 nM | 39 | 6 nM | 45 | 274 nM | CCn1c(=O)c2[nH]c(-c3cnn(Cc4cccc(C(F)(F)F)c4)c3)nc2n(C)c1=O |
|  |  | 633 nM | 3 | 199 nM | 3 | 617 nM | CC(C)Cn1c(=O)c2[nH]c(-c3cnn(Cc4cccc(C(F)(F)F)c4)c3)nc2n(C)c1=O |
|  |  | 496 nM | 10 | 49 nM | 4 | 178 nM | CCCn1c(=O)c2[nH]c(-c3cn[nH]c3)nc2n(CC)c1=O |
| 25 | 400 nM | 2280 nM | 142 | 16 nM | 80 | 1280 nM | CCn1c(=O)n(CC2CC2)c(=O)c2[nH]c(-c3cnn(Cc4ccc(C(F)(F)F)nc4)c3)nc21 |
| 15 | 326 nM | 272 nM | 12 | 22 nM | 10 | 218 nM | CCn1c(=O)n(CC2CC2)c(=O)c2[nH]c(-c3cnn(Cc4cccc(C(F)(F)F)c4)c3)nc21 |
| 5 | 35 nM | 73 nM | 10 | 7 nM | 26 | 185 nM | Cn1c(=O)n(CC2CC2)c(=O)c2[nH]c(-c3cnn(Cc4cccc(F)c4)c3)nc21 |
| 17 | 350 nM | 5410 nM | 270 | 20 nM | 180 | 3590 nM | CCn1c(=O)n(CC(C)C)c(=O)c2[nH]c(-c3cnn(Cc4ccc(C(F)(F)F)nc4)c3)nc21 |
|  |  | 1220 nM | 9 | 141 nM | 2 | 348 nM | CCn1c(=O)n(CC(C)C)c(=O)c2[nH]c(-c3cn[nH]c3)nc21 |
| 27 | 950 nM | 2500 nM | 71 | 35 nM | 34 | 1200 nM | CCCn1c(=O)c2[nH]c(-c3cnn(Cc4cccc(F)c4)c3)nc2n(CC)c1=O |
|  |  | 247 nM | 8 | 30 nM | 13 | 416 nM | CCCCn1c(=O)c2[nH]c(-c3cnn(Cc4ccccc4)c3)nc2n(C)c1=O |
| 6 | 290 nM | 670 nM | 15 | 45 nM | 33 | 1520 nM | CCCn1c(=O)c2[nH]c(-c3cnn(Cc4ccc(C)nc4)c3)nc2n(CC)c1=O |

| Ratio Ki (Homo sapiens [1]) | Ki (Adenosine receptor A3) | Ki (Adenosine receptor A2a) | Ratio Ki (Homo sapiens [2]) | Ki (Adenosine receptor A2b) | Ratio Ki (Homo sapiens [3]) | Ki (Adenosine receptor A1) | SMILES |
| --- | --- | --- | --- | --- | --- | --- | --- |
| 23 | 250 nM | 1090 nM | 99 | 11 nM | 57 | 631 nM | CCn1c(=O)n(CC(C)C)c(=O)c2[nH]c(-c3cnn(Cc4cccc(C(F)(F)F)c4)c3)nc21 |
|  |  |  |  | 120 nM |  |  | CCn1c(=O)c2[nH]c(-c3cn[nH]c3)nc2n(C)c1=O |
| 10 |  |  | 28 |  | 12 |  | CCCn1c(=O)c2[nH]c(-c3cnn(Cc4cccc(C(F)(F)F)c4)c3)nc2n(CCC)c1=O |
| 100 |  |  | 686 |  | 992 |  | Cn1c(=O)c2nc(-c3cnn(Cc4cccc(C(F)(F)F)c4)c3)[nH]c2n(C)c1=O |
|  |  | 1390 nM | 33 | 42 nM | 9 | 376 nM | CC(C)Cn1c(=O)c2[nH]c(-c3cn[nH]c3)nc2n(C)c1=O |
|  |  | 234 nM | 6 | 38 nM | 2 | 76 nM | CCn1c(=O)n(CC2CC2)c(=O)c2[nH]c(-c3cn[nH]c3)nc21 |
| 91 |  |  | 58 |  | 76 |  | CCn1c(=O)c2nc(-c3cnn(Cc4cccc(F)c4)c3)[nH]c2n(CC)c1=O |
| 4 |  |  | 17 |  | 13 |  | CCCn1c(=O)c2[nH]c(-c3cnn(Cc4cccc(F)c4)c3)nc2n(CCC)c1=O |
|  |  | 125 nM | 6 | 19 nM | 30 | 582 nM | CCCn1c(=O)c2[nH]c(-c3cnn(Cc4ccccc4)c3)nc2n(C)c1=O |
|  |  | 781 nM | 18 | 42 nM | 5 | 200 nM | CCCn1c(=O)c2[nH]c(-c3cnn(Cc4cc(-c5ccc(Cl)cc5)on4)c3)nc2n(CC)c1=O |
|  |  | > 5000 nM | > 15 | 335 nM | > 18 | > 6000 nM | CCCn1c(=O)c2[nH]c(-c3cnn(Cc4noc(-c5ccc(Cl)cc5)n4)c3)nc2n(CC)c1=O |
|  |  | 261 nM | 8 | 31 nM | 9 | 275 nM | CCCn1c(=O)c2[nH]c(-c3cnn(Cc4ccccc4)c3)nc2n(CC)c1=O |
|  |  | 411 nM | 9 | 46 nM | 9 | 410 nM | CCCn1c(=O)c2[nH]c(-c3cnn(Cc4ccccn4)c3)nc2n(CC)c1=O |
|  |  | 181 nM | 6 | 27 nM | 11 | 314 nM | CCn1c(=O)n(CC2CC2)c(=O)c2[nH]c(-c3cnn(Cc4ccccc4)c3)nc21 |
|  |  | 1950 nM | 4 | 506 nM | 2 | 1120 nM | CCCn1c(=O)c2[nH]c(-c3cnn(Cc4ccc[n+]([O-])c4)c3)nc2n(CC)c1=O |
|  |  | 312 nM | 14 | 22 nM | 23 | 522 nM | CCCn1c(=O)c2[nH]c(-c3cnn(Cc4cccnc4)c3)nc2n(CC)c1=O |
| 34 |  |  | 34 |  | 44 |  | CCn1c(=O)c2nc(-c3cnn(Cc4cccc(C(F)(F)F)c4)c3)[nH]c2n(CC)c1=O |
